# Compound activity deposited in PubChem BioAssay by several laboratories.
# In the library only some 3.1% were active in any assay of this set; here they are far more common.
# ATG4B inh: inhibitors of human ATG4B cysteine protease; Q9Y4P1; ATG4B cleavage of LC3-PLA2, NBD-HPC fluorescence, 1 h; inhibition, % at 8.33 µM; hit rate 0.51% among 340,000; in the data active = inhibition above about 40%
# LEDGF integ inh: blocks HIV-1 LEDGF/p75-dependent DNA integration. TR-FRET IN-LEDGF/p75 DNA integration, Eu/Cy5. hit rate 0.64% among 370,000. AID 743269. inhibition, % at 3.7 µM;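 active = inhibition above the screen-wide mean plus 3 SD, cut at about 13% in these data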;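 also: signal is the Cy5 over europium emission ratio at 671 and 618 nm; 0% = plate median of compound wells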
# rCAG RNA binder: r(CAG) repeat RNA binding; inhibition, % at 3 µM; TO-PRO-1 dye displacement fluorescence; hit rate 1.3% among 370,000;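 active = inhibition above the plate cutoff, the mean of all test compounds on that plate plus 3 SD, cut at about 35% in these data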;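 also: 0% = DMSO alone and 100% = 100 µM mitoxantrone as full dye displacement; higher means more dye released from RNA so lower well fluorescence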
# CSN inh: inhibitors of human CSN-mediated cullin deneddylation | Q92905 | Purified CSN, SCF-Nedd8-OG deneddylation, fluorescence polarization | inhibition, % at 12.5 µM | hit rate 0.38% among 360,000 | AID 651999;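 active = pattern-corrected inhibition above about 35%, with an unprinted fluorescence ratio check between 0.5 and 1.5, limit read from the data, passing the limit was not always enough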;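 also: 0% = enzyme with substrate and 100% = substrate without enzyme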
#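 Assay system: HEK293T-derived human Csn5 enzyme; quantity: 0.24 nM enzyme; medium: Tris/NaCl/DTT buffer, pH 7.5; also added: substrate SCFSkp2-Nedd8OG, 10 nM; doses: 12.5 µM compound; schedule: 90 min reaction at room temperature; signal: FP; read-out: % inhibition of substrate cleavage by Csn5; benchmarks: substrate-only high control, full reaction low control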
# MBD2 inh: MBD2-methylated oligo binding inhibition; Q9UBB5; inhibition, % at 4.4 µM; AID 686964; TR-FRET, MBD2 binding to methylated oligonucleotide; hit rate 0.31% among 370,000; in the data active = inhibition above about 13%
# UHRF1 MBD2 ctr: human UHRF1 methylated DNA binding inhibitors | UHRF1 binding to methylated oligo, TR-FRET | inhibition, % at 4.4 µM | hit rate 0.75% among 370,000; in the data active = inhibition above about 21%;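 also: UHRF1 SRA domain binding a hemimethylated CpG hairpin DNA probe; 0% = median of test compound wells and 100% = reference inhibitor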
# Target sequence (Q96T88 whole entry, looked up, the tested form may be a part): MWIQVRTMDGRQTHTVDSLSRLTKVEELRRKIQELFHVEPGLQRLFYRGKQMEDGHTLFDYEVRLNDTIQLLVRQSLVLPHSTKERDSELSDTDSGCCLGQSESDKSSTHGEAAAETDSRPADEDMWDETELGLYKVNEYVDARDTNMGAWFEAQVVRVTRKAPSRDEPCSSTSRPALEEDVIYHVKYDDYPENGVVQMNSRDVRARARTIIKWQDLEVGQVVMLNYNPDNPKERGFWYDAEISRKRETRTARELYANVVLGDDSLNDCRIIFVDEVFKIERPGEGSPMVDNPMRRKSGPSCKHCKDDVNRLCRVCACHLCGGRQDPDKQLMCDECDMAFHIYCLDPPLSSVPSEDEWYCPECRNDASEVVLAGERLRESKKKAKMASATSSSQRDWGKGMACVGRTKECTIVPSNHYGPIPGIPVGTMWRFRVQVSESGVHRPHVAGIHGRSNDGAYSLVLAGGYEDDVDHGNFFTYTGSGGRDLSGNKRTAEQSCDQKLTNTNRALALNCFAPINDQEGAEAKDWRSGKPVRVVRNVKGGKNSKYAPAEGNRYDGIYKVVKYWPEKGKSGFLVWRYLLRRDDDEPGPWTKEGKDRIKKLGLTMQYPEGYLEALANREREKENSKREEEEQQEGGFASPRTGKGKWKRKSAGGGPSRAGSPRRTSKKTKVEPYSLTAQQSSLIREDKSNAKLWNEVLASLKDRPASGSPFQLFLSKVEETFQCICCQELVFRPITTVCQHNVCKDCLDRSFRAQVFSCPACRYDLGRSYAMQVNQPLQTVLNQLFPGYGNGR
# ATG4B confirm: confirmation of human ATG4B inhibitors. ATG4B protease fluorescent substrate cleavage assay. hit rate 92% among 320. shares compounds with ATG4B inh. AID 504757. inhibition, % at 8.33 µM; in the data active = inhibition above about 39%
# PLA2 ctr: PLA2 (human) inhibition in ATG4B counter-screen | AID 588402 | inhibition, % at 8.33 µM | hit rate 66% among 1,600 | shares compounds with ATG4B inh | purified PLA2, NBD-C6-HPC fluorescence, 45 min; in the data active = inhibition above about 50%
# An asterisk follows results filed as active; . = no result given.
SMILES,ATG4B inh,LEDGF integ inh,rCAG RNA binder,CSN inh,MBD2 inh,UHRF1 MBD2 ctr,PLA2 ctr,others
COc1ccc(Br)cc1CNC(=O)C1CCCN(c2nc3ccccc3o2)C1 (stereo unspecified),63.6*,1.2,4.1,2.7,2.8,-3.3,67.7*,
Cn1cc(CCC(=O)N2CCCC(CCC(=O)NCc3ccc(F)c(F)c3)C2)cn1 (stereo unspecified),41.6*,2.1,-6.5,-1.1,-5.0,1.3,46.7,
CCC(=O)OC1(C)C(=O)C2=COC(c3ccc(OC)cc3)=CC2=C(Br)C1=O (stereo unspecified),9.4,11.9,15.8,5.6,2.9,18.3,.,
COc1ccc(Cl)cc1Nc1nc(-c2sc(NC(=O)C(C)(C)C)nc2C)cs1,-25.5,-0.5,34.2,11.2,2.4,0.5,.,
Fc1cccc(Cl)c1CNc1ccc(N2CCCC2)cc1,58.8*,5.0,9.8,-0.6,-2.2,-3.0,58.0*,
COc1ccc(C(=O)N2CCCC(Nc3ccc(C(C)C)cc3)C2)c(OC)n1 (stereo unspecified),76.5*,2.5,-7.9,1.1,1.5,-0.3,78.2*,
CCOc1ccc(NCc2ccccc2OCc2cccc(F)c2)cc1,46.0*,3.0,8.6,1.1,-6.0,-2.5,35.5,ATG4B confirm=59.6*
COc1ccc(CN2C(=O)c3ccccc3C(/C=N\OCc3ccc(F)cc3)C2=O)cc1 (stereo unspecified),60.2*,1.6,10.4,3.8,0.6,-2.3,75.0*,
COC(=O)[C@]12C[C@H](CC(=O)NCc3cccc(C(F)(F)F)c3)C(=O)N(Cc3ccc(Cl)cc3Cl)C1=C[C@H](C1CCCC1)O[C@@H]2C,.,-2.6,5.4,.,1.0,0.2,.,
Cc1nc(N[C@@H](Cc2c[nH]c3ccccc23)C(=O)O)c2oc3ccccc3c2n1,10.4,-3.1,20.4,.,-1.3,0.1,.,
NC(=O)[C@@H]1CCCN1C(=O)[C@H]1O[C@@H](n2ccc(N)nc2=O)[C@H](O)[C@@H]1O,.,2.9,0.1,.,3.0,-1.2,.,
COC(=O)C1CN(Cc2ccc(F)cc2)CCS(=O)(=O)N1Cc1cn(CCOC(C)=O)nn1 (stereo unspecified),.,6.4,-0.7,.,2.7,14.2,.,
COc1ccc(C2=NOC(Cn3nc(C(=O)NCc4cccc(C(F)(F)F)c4)cc3-c3ccccc3)C2)cc1 (stereo unspecified),66.9*,-1.0,0.1,1.8,0.4,-3.4,82.3*,
O=C(O)c1ccccc1C(=O)Nc1ccc(Oc2cccc3ccccc23)cc1,28.7,0.1,5.3,13.6,-3.9,-1.8,.,
O=C(NCCc1ccccc1)OCc1cn(Cc2cccc(C(F)(F)F)c2)nn1,.,2.6,-1.7,.,0.1,2.8,.,
O=C(/C=C/c1ccc([N+](=O)[O-])cc1)N1CCN(Cc2ccccc2)CC1,0.7,5.0,-5.8,-4.3,-4.5,-0.8,.,
CC[C@H](C)/C=C/C1=CC2=C(Cl)C(=O)[C@@]3(C)OC(=O)C(C(=O)[C@H](C)[C@@H](C)O)=C3C2=CO1,41.6*,.,.,49.0*,.,.,54.0*,
CS(=O)(=O)C1=NSC2=NC(=O)/C(=C\c3ccc(OS(=O)(=O)c4ccccc4)cc3)C(=N)N21,16.3,0.0,30.4,3.3,-0.2,-1.4,.,
COc1ccc(-c2nnc(CSc3nc4ccccc4c(=O)n3CC(C)C)o2)cc1OC,45.2*,0.8,-1.0,-1.7,-4.4,11.4,44.2,ATG4B confirm=74.1*
Fc1ccc(CCNC(=S)Nc2ccc(F)c(Cl)c2)cc1,44.2*,-3.6,1.5,3.0,3.6,0.4,45.8,ATG4B confirm=58.4*
Cc1n[nH]c(=O)c2c(NC(=O)CSc3nc4ccccc4c(=O)n3-c3ccc(OC(F)F)cc3)oc(C)c12,41.3*,3.2,11.9,1.9,-7.2,-0.4,75.4*,
CC1CCCN(C(=O)c2ccc3c(=O)n(Cc4ccc5c(c4)OCO5)c(=S)[nH]c3c2)C1 (stereo unspecified),85.2*,-0.4,-0.9,-2.9,3.8,-2.6,62.4*,
O=C(C1=C(O)C(=O)N(CCCN2CCOCC2)C1c1ccc(Cl)cc1)c1cc2ccccc2o1 (stereo unspecified),-5.8,4.9,16.1,.,3.1,0.5,.,
O=C(COC(=O)c1ncc(Cl)c(Cl)c1Cl)c1ccc(Cl)s1,40.0,1.0,-1.5,3.8,0.5,1.2,22.2,
CCOc1cc(/C=C2\SC(=O)N(CC(=O)Nc3ccccc3F)C2=O)cc([N+](=O)[O-])c1O,42.5*,-0.9,18.9,-21.5,-4.9,-0.8,2.6,ATG4B confirm=58.8*
SMILES,ATG4B inh,LEDGF integ inh,rCAG RNA binder,CSN inh,MBD2 inh,UHRF1 MBD2 ctr,PLA2 ctr,others
Cc1cc(C(=O)O)c(C)o1,.,5.9,0.1,.,2.7,0.0,.,
CCCCc1nc(Cl)c(C#N)c2c1CCC2,8.6,3.7,11.4,2.6,2.6,0.7,.,
O=c1c2ccccc2c(-c2ccc(O)cc2)nn1-c1cccc(C(F)(F)F)c1,59.5*,-1.1,8.1,-5.5,4.5,3.2,72.3*,
O=C(Cc1cn(Cc2cccc(Cl)c2)c2ccccc12)N1CCCCCC1,49.8*,0.8,-4.1,2.0,0.3,-0.7,46.6,
COC(=O)/C(=C/Nc1ccccc1)[N+](=O)[O-],8.7,-2.0,-1.8,4.4,4.8,1.6,.,
CC(C)n1nnnc1C1(C)CCSCC(=O)N1Cc1cccc(C(F)(F)F)c1 (stereo unspecified),.,-1.2,3.0,.,-3.4,-0.7,.,
O=C(O)c1cccc(S(=O)(=O)NCC(=O)N2CCN(c3ccccn3)CC2)c1,.,2.6,2.7,.,1.2,1.8,.,
CN(Cc1ccccc1)C(=O)CN1C(=O)NC2(CCCc3sccc32)C1=O (stereo unspecified),.,-2.5,0.3,-1.2,4.1,1.7,.,
Cc1cccc(C)c1OCc1cc(C(=O)N2CCN(c3ccccn3)CC2)no1,57.0*,-4.5,-6.3,-1.9,3.1,-0.4,53.0*,
CCc1nc(N2CCN(S(C)(=O)=O)CC2)c2c3c(sc2n1)CCCC3,46.9*,2.5,-6.3,-0.3,1.3,-1.3,49.5,
Cn1cccc1-c1nc2ccc(NC(=O)c3ccco3)cc2[nH]1,-12.2,-1.6,5.7,3.2,-0.6,3.0,.,
C/C(=N/NC(=O)c1cc2ccccc2cc1O)C1C(=O)c2ccccc2C1=O,48.9*,3.4,100.1*,8.9,-0.6,-4.5,26.5,ATG4B confirm=72.8*
O=C(NCc1ccc(C(=O)NC2CCCC2)cc1)c1cccc(Br)c1,.,5.8,1.6,.,0.7,0.7,.,
O=C(Nc1nc(-c2cccs2)c(-c2cccs2)s1)C1CCCC1,50.0*,-0.1,7.2,3.0,4.6,-1.4,60.2*,
C=CCn1c(=O)c(C(=O)Nc2ccccc2C(=O)OCC)c(O)c2ccccc21,-1.7,-1.6,1.6,4.4,0.6,-1.7,.,
